# The list is not random: actives were taken first. Their share in the collection is about 27%.
# CYP2C9 inhib: inhibitors of human CYP2C9 | P11712 | CYP2C9 Supersomes, luciferin-H conversion, luminescence | inhibition, % at 5 µM | 96,000 compounds, 20% hits | AID 777;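 active = blocking of liver enzyme CYP2C9 beyond about 50% at 5 µM, limit read from the data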
# Cav32 inh: inhibitors of human Cav3.2 T-type calcium channel; Cav3.2-expressing cells, Fluo-4 calcium fluorescence FDSS; active compounds read low; B-score at 10 µM; 100,000 compounds, 4% hits;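 active = single-dose well whose peak fluorescence ratio is a statistical outlier from its plate by either plate-standardised score or position-corrected B-score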
# CYP2C19 inh: blocks human cytochrome P450 2C19. CYP2C19 Supersomes, luciferin-H EGE luminescence, 30 min. P33261. inhibition, % at 5 µM. 96,000 compounds, 21% hits. AID 778;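 active = CYP2C19 inhibition above a set limit at 5 µM in the primary screen, cut at about 50% in these data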;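 note: plate controls were negative control wells for no effect and 2.5 mM tranylcypromine positive control for full effect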
# Target sequence (P33261 whole entry, looked up): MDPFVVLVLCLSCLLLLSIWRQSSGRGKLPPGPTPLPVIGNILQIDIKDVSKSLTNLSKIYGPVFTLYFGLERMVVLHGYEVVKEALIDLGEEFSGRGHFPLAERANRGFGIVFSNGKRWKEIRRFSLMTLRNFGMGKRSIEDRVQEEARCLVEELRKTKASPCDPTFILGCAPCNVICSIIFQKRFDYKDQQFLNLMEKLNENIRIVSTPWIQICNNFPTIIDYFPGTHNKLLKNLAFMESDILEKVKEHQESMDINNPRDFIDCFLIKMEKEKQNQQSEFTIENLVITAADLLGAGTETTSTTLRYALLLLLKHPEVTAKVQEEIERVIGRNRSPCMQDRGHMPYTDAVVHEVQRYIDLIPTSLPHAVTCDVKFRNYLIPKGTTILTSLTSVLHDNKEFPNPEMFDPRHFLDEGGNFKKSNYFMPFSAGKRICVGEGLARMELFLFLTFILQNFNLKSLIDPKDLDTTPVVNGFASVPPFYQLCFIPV
# Rev-RRE block: HIV Rev-RRE protein-RNA interaction inhibition. P05866. AID 704. inhibition, % at 8 µM. 97,000 compounds, 0.79% hits. Rev peptide-RRE RNA binding, FRET;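 active = inhibition above the screen-wide mean plus 3 SD, cut at about 35% in these data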;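 note: 0% = median DMSO wells and 100% = median Neomycin B control wells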
# Target sequence (P05866 whole entry, looked up): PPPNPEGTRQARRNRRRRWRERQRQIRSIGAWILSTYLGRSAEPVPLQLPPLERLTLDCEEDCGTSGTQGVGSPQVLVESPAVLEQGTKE
#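 Test system: labelled RRE RNA duplex and labelled Rev peptide. Times: 5 min compound–RNA preincubation, then 15 min with peptide, 25 °C. Doses: single-dose 8 µM. Measured by: FRET, excitation 480 nm, emission 540 nm donor and 671 nm acceptor. Measure: % inhibition of FRET ratio versus controls.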
# CYP2C19 act: cytochrome P450 2C19 (human) activation. AID 1025. 96,000 tested, under 10 active. activation factor at 5 µM. recombinant CYP2C19, luciferin-H EGE luminescence; active compounds read high; 0 = fully inhibited enzyme, 1 = untreated enzyme;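 active = activation factor of at least 2 at 5 µM in the primary screen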;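 note: 0 = wells with 2.5 mM tranylcypromine and 1 = vehicle-only wells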
# CYP2C9 activ: increases human cytochrome P450 2C9 activity; activation factor at 5 µM; 96,000 compounds, 1.4% hits; recombinant CYP2C9, luciferin-H conversion, luminescence; active compounds read high; factor 1 = untreated enzyme, 0 = blocked; P11712;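 active = activation factor of 2 or more for CYP2C9 at a 5 µM dose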;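 note: 0 = sulfaphenazole-blocked wells and 1 = vehicle-only wells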
# Numbers without * were called inactive; . = no result shown.
SMILES,CYP2C9 inhib,Cav32 inh,CYP2C19 inh,Rev-RRE block,CYP2C19 act,CYP2C9 activ
C=CCn1c(NCc2ccc(N(C)C)cc2)nc2ccccc21,15,-0.33,96*,-1,0,0.9
Cc1c(Cl)cccc1NC(=S)NN1CCOCC1,-7,1,67*,9,0.3,1.1
Cc1cc(NC(=O)CSc2ccc3nnc(-c4cccnc4)n3n2)no1,39,.,14,4,0.9,0.6
Cc1cc(C)n(Cc2ccc(NC(=O)c3c([N+](=O)[O-])c(C)nn3C)cc2)n1,29,1,-9,4,1.1,0.7
CCN(C)c1ccc(/C=N\n2nnnc2N)cc1,-26,0.065,31,10,0.7,1.3
O=C(NCc1cccnc1)C1c2ccccc2C(=O)N1Cc1ccccc1 (stereo unspecified),22,0.17,63*,4,0.4,0.8
COc1ccc(-c2cc(C(=O)N3CCN(c4ccccc4)CC3)c3ccccc3n2)cc1OC,93*,-1.1,89*,7,0.1,0.1
Cn1c(SCC(=O)N2CCN(S(=O)(=O)c3ccccc3)CC2)nc2ccccc21,-48,0.66,30,7,0.7,1.5
Cc1cc(-c2nn3c(C)nnc3s2)ccc1NC(=O)C(C)(C)C,.,1.1,.,-2,.,.
COc1cc(-c2nnc3sc(-c4cccs4)nn23)cc(OC)c1OC,80*,0.13,70*,.,0.3,0.2
CCOC(=O)Nc1ccc(S(=O)(=O)Nn2cnnc2)cc1,30,0.44,11,6,0.9,0.7
Cc1cc(C(=O)COc2ccc(-c3nnco3)cc2)c(C)n1Cc1ccccc1,62*,-2.8,60*,-2,0.4,0.4
O=C(NN=C1CCCC1)C(=O)Nc1cccc(C(F)(F)F)c1,-22,0.082,3,0,1,1.2
O=C(CN1C(=O)NC2(CCCC2)C1=O)Nc1ccccc1F,-126,0.73,15,4,0.8,2.3*
O=C1CC(c2ccc(S(=O)(=O)NC3CC3)cc2)CN1 (stereo unspecified),9,0.12,-15,4,1.2,0.9
CCOC(=O)C(Cc1ccccc1)NC(=O)Cn1nnc(-c2ccc(SC)cc2)n1 (stereo unspecified),15,-3.3,67*,5,0.3,0.9
CN(C)CCCN1C(=O)C(=O)/C(=C(/O)c2ccncc2)C1c1ccccc1 (stereo unspecified),7,-0.6,3,.,1,0.9
Cc1c(N(C(=O)c2cc(=O)[nH]c3ccccc23)C(C)C)c(=O)n(-c2ccccc2)n1C,-3,-0.52,13,3,0.9,1
O=C1c2ccccc2C(=O)N1CCc1ccccn1,10,0.37,84*,6,0.2,0.9
COc1ccc(NC(=O)CSc2nc(C)cc(C)n2)cc1,-3,0.12,87*,10,0.1,1
COc1ccc(C(=O)N[C@H]2COC(C)(C)O[C@H]2c2ccccc2)cc1,-3,0.73,-1,-4,1,1
CCC(c1nnnn1Cc1ccc2c(c1)OCO2)N1CCN(c2ccc(OC)cc2)CC1 (stereo unspecified),83*,-1.2,73*,-2,0.3,0.2
Cn1cc(Cl)c(C(=O)OCC(=O)Nc2ccccc2)n1,22,0.21,83*,3,0.2,0.8
Cc1cc2nc(CCN(C(=S)NCC(C)C)C3CCCC3)[nH]c2cc1C,43,-4.3*,39,-4,0.6,0.6
CCOC(=O)N1CCC(NC(=O)CS(=O)(=O)Cc2nc(-c3cccc(OC)c3)oc2C)CC1,12,0.079,10,-4,0.9,0.9
SMILES,CYP2C9 inhib,Cav32 inh,CYP2C19 inh,Rev-RRE block,CYP2C19 act,CYP2C9 activ
CCn1nc(NC(=O)c2ccncc2)c2cc3cccc(C)c3nc21,37,-0.22,41,8,0.6,0.6
O=C(CCN1CCN(c2ccccc2)CC1)Nc1ccc2c(c1)OCO2,.,-0.31,.,.,.,.
COc1ccccc1N1CCN(C(CNS(=O)(=O)c2ccc(C)cc2)c2cccnc2)CC1 (stereo unspecified),18,-0.43,58*,10,0.4,0.8
CC1(C)Cc2c(C#N)c(N3CCN(C(=O)c4ccco4)CC3)nc(-c3ccco3)c2CS1,.,-0.076,.,20,.,.
CC(=O)OC1c2ccccc2C(=O)N1Cc1ccccc1 (stereo unspecified),-17,0.029,51*,0,0.5,1.2
Cc1cccc(S(=O)(=O)Nc2nc3ccccc3nc2NCc2ccco2)c1,95*,.,26,8,0.7,0
COCCNC(=O)CSc1nc2cc(OC)c(OC)cc2c(=O)n1Cc1ccc(OC)cc1,43,0.65,11,8,0.9,0.6
O=C(C1CCCN(c2nnc(-n3cccc3)s2)C1)N1CCN(c2ccccc2)CC1 (stereo unspecified),49,-2.2,68*,-2,0.3,0.5
O=C(CSc1ccc2nnc(-c3ccncc3)n2n1)Nc1ccc2c(c1)OCO2,58*,0.34,6,4,0.9,0.4
CCc1ccccc1NC(=O)CSc1nc2c(c(-c3ccco3)c1C#N)CCCC2,34,-0.52,88*,3,0.1,0.7
COc1ccc(N(CC(=O)Nc2ccc(OC)c(Cl)c2)S(=O)(=O)c2c(C)noc2C)cc1,0,0.58,3,8,1,1
O=C(Cc1cccc2ccccc12)Nc1ccccc1C(=O)O,87*,.,-10,4,1.1,0.1
Oc1ccc(Cl)cc1C(C#Cc1ccccc1)N1CCOCC1 (stereo unspecified),49,-0.43,37,6,0.6,0.5
COc1ccc2c(c1OC)C(=O)N(C(C)C(=O)O)C2=O (stereo unspecified),-4,-0.16,-8,1,1.1,1
Cc1nnc(SCC(=O)OC2CC(C)CCC2C(C)C)[nH]c1=O (stereo unspecified),88*,0.46,32,3,0.7,0.1
O=C(Cn1nnc(-c2ccccc2F)n1)NCCc1ccccc1,33,-0.87,70*,5,0.3,0.7
Cc1ccccc1NS(=O)(=O)c1cccc(-c2nnc(-c3ccccc3)o2)c1,37,-0.43,12,1,0.9,0.6
Cc1ccccc1NC(=O)CC1(c2ccc(N(C)C)cc2)C(=O)c2ccccc2C1=O,36,-1.5,56*,2,0.4,0.6
CCCCOP(=O)(c1ccc(N(C)C)cc1)C(O)c1ccncc1 (stereo unspecified),74*,0.8,80*,-4,0.2,0.3
COC(=O)C(=O)Nc1nnc(COc2ccccc2)s1,3,0.82,-12,5,1.1,1
O=C(CCS(=O)(=O)Cc1ccccc1)NCC1CCCO1 (stereo unspecified),-10,0.036,-4,3,1,1.1
CCOC(=O)N1CCN(C(=O)C2CCCN(S(=O)(=O)c3cccnc3)C2)CC1 (stereo unspecified),-2,-0.083,-5,2,1.1,1
CCOC(=O)N1CCN(c2nnnn2-c2ccccc2)CC1,49,-0.63,91*,1,0.1,0.5
CCC(Sc1nnnn1-c1ccccc1)C(=O)Nc1nc2ccccc2s1 (stereo unspecified),.,-6.7*,.,14,.,.
COc1ccc(C(=O)Oc2ccc3oc(=O)sc3c2)cc1,4,0.24,-5,10,1.1,1
